{"source": "ChEMBL document CHEMBL3751842", "about": "“Novel triazolothiadiazines act as potent anticancer agents in liver cancer cells through Akt and ASK-1 proteins” (Bioorg Med Chem, 2016)", "key": {"Huh-7 [1]": {"system": "Huh-7", "experiment": "Induction of apoptosis in human HuH7 cells assessed as nuclear condensation at 10 uM after 48 hrs by Hoechst 33258 staining-based immunofluorescence microscopy", "type": "functional, cell-based", "in_short": "(§1)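 Cells on coverslips were incubated overnight, then treated with 10 µM compound or DMSO for 48 h. They were washed in ice-cold PBS, fixed in cold methanol for 10 min, and stained with 1 µg/mL Hoechst 33258 for 5 min in the dark. Nuclei were examined by fluorescence microscopy with a 40x objective.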"}, "Huh-7 [2]": {"system": "Huh-7", "experiment": "Induction of cell cycle arrest in human HuH7 cells assessed as accumulation at subG1 phase at 10 uM after 24 to 48 hrs by propidium iodide staining based FACS analysis", "type": "functional", "in_short": "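Huh7 cells were seeded at 300,000 per 100-mm dish. After 24 h they were treated with 10 µM compound or DMSO for 24 h and 48 h. Cells were trypsinized, fixed in ice-cold 70% ethanol and stored at −20 °C. They were then stained with propidium iodide and cell-cycle distribution, including SubG1, was read by flow cytometry.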"}, "Huh-7 [3]": {"system": "Huh-7", "experiment": "Induction of apoptosis in human HuH7 cells assessed as horseshoe nuclear structure at 10 uM after 48 hrs by Hoechst 33258 staining-based immunofluorescence microscopy", "type": "functional, cell-based", "in_short": "as §1"}, "Huh-7 [4]": {"system": "Huh-7", "experiment": "Cytotoxicity against human HuH7 cells assessed as cell impedance at IC25 to IC100 measured every 30 mins for 72 hrs by RT-CES assay", "type": "functional, cell-based", "details": "TDE = time-dependent effect", "in_short": "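Huh7 cells were seeded at 1000–5000 cells/well on electrode plates. […] Impedance was read as cell index every 10 min for the first 24 h, then every 30 min, over 72 h. Data were normalized to DMSO; inhibition (%) = [1 − (CI treated/CI DMSO)] × 100. Each experiment was run at least three times.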"}, "[5]": {"experiment": "Cytotoxicity against human HuH7 cells assessed as growth inhibition after 72 hrs by sulforhodamine B assay", "type": "functional, cell-based, Huh-7", "details": "Homo sapiens, Huh-7, 72 h; read-out: IC50", "in_short": "(§2)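 Cells were grown at 37°C, 5% CO2 in DMEM with 10% FBS. They were seeded at 1000–3000 cells/well, grown 24 h, then exposed to compound at 2.5–40 µM for 72 h. Cells were fixed in 10% TCA for 1 h at 4°C, stained with 0.4% SRB in 1% acetic acid for 10 min, and the dye solubilized in 10 mM Tris. Absorbance was read at 515 nm; runs were in triplicate; IC50 was calculated, with fits of R2 0.8–1 accepted.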"}, "MCF7": {"system": "MCF7", "experiment": "Cytotoxicity against human MCF7 cells assessed as growth inhibition after 72 hrs by sulforhodamine B assay", "type": "functional, cell-based", "details": "Homo sapiens, MCF7, 72 h; read-out: IC50", "in_short": "as §2"}, "[6]": {"experiment": "Cytotoxicity against human HCT116 cells assessed as growth inhibition after 72 hrs by sulforhodamine B assay", "type": "functional, cell-based, HCT-116", "details": "Homo sapiens, HCT-116, 72 h; read-out: IC50", "in_short": "as §2"}, "[7]": {"experiment": "Cytotoxicity against human Mahlavu cells assessed as growth inhibition after 72 hrs by sulforhodamine B assay", "type": "functional, cell-based", "details": "Homo sapiens, Mahlavu, 72 h; read-out: IC50", "in_short": "as §2"}, "[8]": {"experiment": "Cytotoxicity against human FOCUS cells assessed as growth inhibition after 72 hrs by sulforhodamine B assay", "type": "functional, cell-based", "details": "Homo sapiens, FOCUS, 72 h; read-out: IC50", "in_short": "as §2"}, "[9]": {"experiment": "Cytotoxicity against human SNU475 cells assessed as growth inhibition after 72 hrs by sulforhodamine B assay", "type": "functional, cell-based, SNU-475", "details": "Homo sapiens, SNU-475, 72 h; read-out: IC50", "in_short": "as §2"}, "HepG2": {"system": "HepG2", "experiment": "Cytotoxicity against human HepG2 cells assessed as growth inhibition after 72 hrs by sulforhodamine B assay", "type": "functional, cell-based", "details": "Homo sapiens, HepG2, 72 h; read-out: IC50", "in_short": "as §2"}, "[10]": {"experiment": "Cytotoxicity against human Hep3B cells assessed as growth inhibition after 72 hrs by sulforhodamine B assay", "type": "functional, cell-based, Hep 3B2", "details": "Homo sapiens, Hep3B, 72 h; read-out: IC50", "in_short": "as §2"}}, "note": "Active and inactive are the calls of the source. The rule behind the calls is not given here."}
{"smiles": "COc1ccc(C2=Nn3c(nnc3C(C)c3ccc(-c4ccccc4)c(F)c3)SC2)cc1", "note": "(configuration not stated)", "values": [{"measurement": "Activity", "setting": "Huh-7 [1]", "value": "Active"}, {"measurement": "Activity", "setting": "Huh-7 [2]", "value": "Active"}, {"measurement": "Activity", "setting": "Huh-7 [3]", "value": "Active"}, {"measurement": "Activity", "setting": "Huh-7 [4]", "value": "tde"}, {"measurement": "IC50", "setting": "[5]", "value": 4.3, "unit": "µM"}, {"measurement": "IC50", "setting": "MCF7", "value": 2.6, "unit": "µM"}, {"measurement": "IC50", "setting": "[6]", "value": 4.4, "unit": "µM"}, {"measurement": "IC50", "setting": "[7]", "value": 5.8, "unit": "µM"}, {"measurement": "IC50", "setting": "[8]", "value": 4.4, "unit": "µM"}, {"measurement": "IC50", "setting": "[9]", "value": 6.7, "unit": "µM"}, {"measurement": "IC50", "setting": "HepG2", "value": 4.2, "unit": "µM"}, {"measurement": "IC50", "setting": "[10]", "value": 3.5, "unit": "µM"}]}
